Assay results reported in ChEMBL document CHEMBL1136635, “Modification of the N-terminus of peptidomimetic protein tyrosine phosphatase 1B (PTP1B) inhibitors: identification of analogues with cellular activity” (Bioorg Med Chem Lett, 2003).
pKi: −log10 of the molar value.

Biological target: T1, Tyrosine-protein phosphatase non-receptor type 1 (Homo sapiens) (UniProt P18031)
T1 sequence (whole entry): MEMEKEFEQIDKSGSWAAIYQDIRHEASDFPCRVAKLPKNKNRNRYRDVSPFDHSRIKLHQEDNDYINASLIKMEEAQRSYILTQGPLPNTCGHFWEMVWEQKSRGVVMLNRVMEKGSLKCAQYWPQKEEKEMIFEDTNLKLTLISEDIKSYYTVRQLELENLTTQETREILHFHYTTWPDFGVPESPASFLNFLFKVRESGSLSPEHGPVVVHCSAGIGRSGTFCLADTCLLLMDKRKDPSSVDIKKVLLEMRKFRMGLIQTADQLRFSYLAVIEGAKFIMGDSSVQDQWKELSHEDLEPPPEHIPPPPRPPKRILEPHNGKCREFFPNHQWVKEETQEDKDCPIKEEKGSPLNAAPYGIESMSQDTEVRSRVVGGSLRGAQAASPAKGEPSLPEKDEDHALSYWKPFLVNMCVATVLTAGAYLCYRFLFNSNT
Assay: Inhibitory activity against human protein tyrosine phosphatase 1B (PTP1B) at a concentration of 100 uM
Procedure, shortened: (§1)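 Purified recombinant human enzyme constructs; PTP1B is a C-terminally truncated soluble form, tested alongside LAR and SHP-2. Activity is read as the initial rate of p-nitrophenyl phosphate (pNPP) hydrolysis and reported as percent inhibition. PTP1B is tested at 100, 10 and 1 µM, or 10 and 1 µM in the salicylate series; LAR and SHP-2 at 100 µM.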

Structure (SMILES) | inhibition [%]
CCCCCNC(=O)[C@H](Cc1ccc(OC(C(=O)O)C(=O)O)cc1)NC(=O)[C@H](Cc1cccc2ccccc12)NC(=O)OC(C)(C)C | 86
CCCCCNC(=O)[C@H](Cc1ccc(OC(C(=O)O)C(=O)O)cc1)NC(=O)[C@H](Cc1ccc2ccccc2c1)NC(=O)OC(C)(C)C | 90
CCCCCNC(=O)[C@H](Cc1ccc(OC(C(=O)O)C(=O)O)cc1)NC(=O)[C@H](Cc1ccccc1)NC(=O)CCNC(=O)OC(C)(C)C | 93

The next lines start with the values.

inhibition [%] | Structure (SMILES)
85 | CCCCCNC(=O)[C@H](Cc1ccc(OC(C(=O)O)C(=O)O)cc1)NC(=O)[C@H](CC(N)=O)NC(=O)OC(C)(C)C
94 | CCCCCNC(=O)[C@H](Cc1ccc(OC(C(=O)O)C(=O)O)cc1)NC(=O)[C@H](Cc1ccccc1)NC(=O)CCOC

Biological target: T1, Tyrosine-protein phosphatase non-receptor type 1 (Homo sapiens)
Assay: Inhibitory activity against human protein tyrosine phosphatase 1B (PTP1B) at a concentration of 10 uM
Procedure, shortened: as §1

Structure (SMILES) | inhibition [%]
CCCCCNC(=O)[C@H](Cc1ccc(OCC(=O)O)c(C(=O)O)c1)NC(=O)[C@H](Cc1ccccc1)NC(=O)Oc1ccccc1 | 85
CCCCCNC(=O)[C@H](Cc1ccc(OC(C(=O)O)C(=O)O)cc1)NC(=O)[C@H](Cc1cccc2ccccc12)NC(=O)OC(C)(C)C | 33
CCCCCNC(=O)[C@H](Cc1ccc(OC(C(=O)O)C(=O)O)cc1)NC(=O)[C@H](Cc1ccc2ccccc2c1)NC(=O)OC(C)(C)C | 29
CCCCCNC(=O)[C@H](Cc1ccc(OC(C(=O)O)C(=O)O)cc1)NC(=O)[C@H](Cc1ccccc1)NC(=O)CCNC(=O)OC(C)(C)C | 62

The next lines start with the values.

inhibition [%] | Structure (SMILES)
40 | CCCCCNC(=O)[C@H](Cc1ccc(OC(C(=O)O)C(=O)O)cc1)NC(=O)[C@H](CC(N)=O)NC(=O)OC(C)(C)C
65 | CCCCCNC(=O)[C@H](Cc1ccc(OC(C(=O)O)C(=O)O)cc1)NC(=O)[C@H](Cc1ccccc1)NC(=O)CCOC

Biological target: T1, Tyrosine-protein phosphatase non-receptor type 1 (Homo sapiens)
Assay: Inhibitory activity against human protein tyrosine phosphatase 1B (PTP1B) at a concentration of 1 uM
Procedure, shortened: as §1

Structure (SMILES) | inhibition [%]
CCCCCNC(=O)[C@H](Cc1ccc(OCC(=O)O)c(C(=O)O)c1)NC(=O)[C@H](Cc1ccccc1)NC(=O)Oc1ccccc1 | 43
CCCCCNC(=O)[C@H](Cc1ccc(OC(C(=O)O)C(=O)O)cc1)NC(=O)[C@H](Cc1cccc2ccccc12)NC(=O)OC(C)(C)C | 3
CCCCCNC(=O)[C@H](Cc1ccc(OC(C(=O)O)C(=O)O)cc1)NC(=O)[C@H](Cc1ccc2ccccc2c1)NC(=O)OC(C)(C)C | 3
CCCCCNC(=O)[C@H](Cc1ccc(OC(C(=O)O)C(=O)O)cc1)NC(=O)[C@H](Cc1ccccc1)NC(=O)CCNC(=O)OC(C)(C)C | 14

The remaining lines, values ahead:

inhibition [%] | Structure (SMILES)
9 | CCCCCNC(=O)[C@H](Cc1ccc(OC(C(=O)O)C(=O)O)cc1)NC(=O)[C@H](CC(N)=O)NC(=O)OC(C)(C)C
19 | CCCCCNC(=O)[C@H](Cc1ccc(OC(C(=O)O)C(=O)O)cc1)NC(=O)[C@H](Cc1ccccc1)NC(=O)CCOC

Biological target: Receptor-type tyrosine-protein phosphatase F (Homo sapiens) (UniProt P10586)
Assay: Inhibitory activity against phosphatase (LAR) at a concentration of 100 uM
Procedure, shortened: as §1

Chain of Receptor-type tyrosine-protein phosphatase F (Homo sapiens) (P10586 whole entry): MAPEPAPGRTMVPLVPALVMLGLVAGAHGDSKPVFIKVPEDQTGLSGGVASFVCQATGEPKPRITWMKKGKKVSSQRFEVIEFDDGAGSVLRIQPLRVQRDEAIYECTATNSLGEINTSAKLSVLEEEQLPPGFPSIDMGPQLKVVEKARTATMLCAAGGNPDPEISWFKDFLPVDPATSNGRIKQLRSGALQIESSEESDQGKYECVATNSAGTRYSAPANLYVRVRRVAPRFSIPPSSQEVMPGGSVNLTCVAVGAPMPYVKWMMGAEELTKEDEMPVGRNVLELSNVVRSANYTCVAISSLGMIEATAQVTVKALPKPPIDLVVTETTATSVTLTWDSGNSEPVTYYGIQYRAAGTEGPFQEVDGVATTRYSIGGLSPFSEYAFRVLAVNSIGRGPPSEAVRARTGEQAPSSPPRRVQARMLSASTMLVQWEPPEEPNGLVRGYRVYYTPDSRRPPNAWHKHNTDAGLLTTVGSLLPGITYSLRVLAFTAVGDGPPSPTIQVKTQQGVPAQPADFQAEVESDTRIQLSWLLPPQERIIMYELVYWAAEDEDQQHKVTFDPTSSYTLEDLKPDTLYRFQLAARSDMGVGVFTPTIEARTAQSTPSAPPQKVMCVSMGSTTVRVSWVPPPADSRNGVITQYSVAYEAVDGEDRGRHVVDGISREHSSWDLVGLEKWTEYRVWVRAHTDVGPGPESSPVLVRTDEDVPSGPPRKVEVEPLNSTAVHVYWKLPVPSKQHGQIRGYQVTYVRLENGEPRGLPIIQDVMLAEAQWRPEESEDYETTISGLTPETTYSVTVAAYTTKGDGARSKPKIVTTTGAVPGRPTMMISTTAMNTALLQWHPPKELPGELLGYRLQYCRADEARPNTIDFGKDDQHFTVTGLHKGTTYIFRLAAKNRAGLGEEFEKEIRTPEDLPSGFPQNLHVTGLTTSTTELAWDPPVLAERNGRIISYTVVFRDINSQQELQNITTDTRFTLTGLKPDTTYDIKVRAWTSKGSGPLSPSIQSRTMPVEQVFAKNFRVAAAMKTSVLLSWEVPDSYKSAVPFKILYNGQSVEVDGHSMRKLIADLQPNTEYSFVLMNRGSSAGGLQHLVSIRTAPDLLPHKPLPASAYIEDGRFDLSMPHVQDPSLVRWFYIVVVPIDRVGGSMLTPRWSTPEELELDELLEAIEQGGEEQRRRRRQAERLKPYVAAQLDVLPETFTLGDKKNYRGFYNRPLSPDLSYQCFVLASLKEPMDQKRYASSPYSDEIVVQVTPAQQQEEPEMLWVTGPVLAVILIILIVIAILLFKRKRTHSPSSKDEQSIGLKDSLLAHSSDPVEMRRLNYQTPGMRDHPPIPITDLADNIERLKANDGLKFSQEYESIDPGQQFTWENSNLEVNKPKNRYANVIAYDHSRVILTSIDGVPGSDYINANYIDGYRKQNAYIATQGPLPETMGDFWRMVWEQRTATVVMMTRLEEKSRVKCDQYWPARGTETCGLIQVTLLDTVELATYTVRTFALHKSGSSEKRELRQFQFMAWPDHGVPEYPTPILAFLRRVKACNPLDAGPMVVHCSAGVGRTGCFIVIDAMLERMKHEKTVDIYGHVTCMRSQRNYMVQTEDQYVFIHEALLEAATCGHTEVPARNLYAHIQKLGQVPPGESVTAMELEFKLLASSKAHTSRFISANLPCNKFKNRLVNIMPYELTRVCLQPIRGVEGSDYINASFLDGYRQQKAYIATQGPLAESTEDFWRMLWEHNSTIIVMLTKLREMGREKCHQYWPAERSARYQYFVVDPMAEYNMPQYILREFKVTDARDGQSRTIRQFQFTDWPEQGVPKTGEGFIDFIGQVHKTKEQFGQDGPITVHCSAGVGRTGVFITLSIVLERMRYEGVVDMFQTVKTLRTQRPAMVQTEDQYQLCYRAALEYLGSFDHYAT

Structure (SMILES) | inhibition [%]
CCCCCNC(=O)[C@H](Cc1ccc(OCC(=O)O)c(C(=O)O)c1)NC(=O)[C@H](Cc1ccccc1)NC(=O)Oc1ccccc1 | 0
CCCCCNC(=O)[C@H](Cc1ccc(OC(C(=O)O)C(=O)O)cc1)NC(=O)[C@H](Cc1cccc2ccccc12)NC(=O)OC(C)(C)C | 34
CCCCCNC(=O)[C@H](Cc1ccc(OC(C(=O)O)C(=O)O)cc1)NC(=O)[C@H](Cc1ccc2ccccc2c1)NC(=O)OC(C)(C)C | 4
CCCCCNC(=O)[C@H](Cc1ccc(OC(C(=O)O)C(=O)O)cc1)NC(=O)[C@H](Cc1ccccc1)NC(=O)CCNC(=O)OC(C)(C)C | 2

Further lines, results first:

inhibition [%] | Structure (SMILES)
0 | CCCCCNC(=O)[C@H](Cc1ccc(OC(C(=O)O)C(=O)O)cc1)NC(=O)[C@H](CC(N)=O)NC(=O)OC(C)(C)C
6 | CCCCCNC(=O)[C@H](Cc1ccc(OC(C(=O)O)C(=O)O)cc1)NC(=O)[C@H](Cc1ccccc1)NC(=O)CCOC

Test system: not listed separately
Assay: Uptake of 2-DOG (2-deoxyglucose) into L6 myocytes in the presence of half-maximal concentration of insulin at 100 uM
Assay type: functional, Rattus norvegicus
Procedure, shortened: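 L6 myotubes are exposed to compound at 100 µM with 10 nM insulin, a dose eliciting about 50% of maximal uptake. The initial rate of 2-[3H]deoxyglucose uptake is measured, with L-[14C]glucose marking extracellular space, and normalized to recovered lysate protein. Net insulin-dependent transport with inhibitor is expressed as a percent of that without inhibitor.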

Structure (SMILES) | Control Uptake [%]
CCCCCNC(=O)[C@H](Cc1ccc(OCC(=O)O)c(C(=O)O)c1)NC(=O)[C@H](Cc1ccccc1)NC(=O)Oc1ccccc1 | 103
CCCCCNC(=O)[C@H](Cc1ccc(OC(C(=O)O)C(=O)O)cc1)NC(=O)[C@H](Cc1cccc2ccccc12)NC(=O)OC(C)(C)C | 84
CCCCCNC(=O)[C@H](Cc1ccc(OC(C(=O)O)C(=O)O)cc1)NC(=O)[C@H](CC(N)=O)NC(=O)OC(C)(C)C | 110
CCCCCNC(=O)[C@H](Cc1ccc(OC(C(=O)O)C(=O)O)cc1)NC(=O)[C@H](Cc1ccccc1)NC(=O)CCOC | 104
CCCCCNC(=O)[C@H](Cc1ccc(OC(C(=O)O)C(=O)O)cc1)NC(=O)[C@H](Cc1ccc2ccccc2c1)NC(=O)OC(C)(C)C | 62
CCCCCNC(=O)[C@H](Cc1ccc(OC(C(=O)O)C(=O)O)cc1)NC(=O)[C@H](Cc1ccccc1)NC(=O)CCNC(=O)OC(C)(C)C | 87

Biological target: T2, Tyrosine-protein phosphatase non-receptor type 1 (Homo sapiens, UniProt P18031)
T2 sequence (P18031 whole entry): T1 sequence (whole entry)
Assay: Inhibitory activity against human protein tyrosine phosphatase 1B (PTP1B)
Procedure, shortened: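 Ki against a C-terminally truncated, soluble recombinant human PTP1B. Initial rates of pNPP hydrolysis are measured, and the Ki is computed by the Cornish-Bowden direct linear method.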

Structure (SMILES) | pKi
CCCCCNC(=O)[C@H](Cc1ccc(OCC(=O)O)c(C(=O)O)c1)NC(=O)[C@H](Cc1ccccc1)NC(=O)Oc1ccccc1 | 6.06

Biological target: T3, Tyrosine-protein phosphatase non-receptor type 11 (Homo sapiens) (UniProt Q06124)
T3 sequence (whole entry): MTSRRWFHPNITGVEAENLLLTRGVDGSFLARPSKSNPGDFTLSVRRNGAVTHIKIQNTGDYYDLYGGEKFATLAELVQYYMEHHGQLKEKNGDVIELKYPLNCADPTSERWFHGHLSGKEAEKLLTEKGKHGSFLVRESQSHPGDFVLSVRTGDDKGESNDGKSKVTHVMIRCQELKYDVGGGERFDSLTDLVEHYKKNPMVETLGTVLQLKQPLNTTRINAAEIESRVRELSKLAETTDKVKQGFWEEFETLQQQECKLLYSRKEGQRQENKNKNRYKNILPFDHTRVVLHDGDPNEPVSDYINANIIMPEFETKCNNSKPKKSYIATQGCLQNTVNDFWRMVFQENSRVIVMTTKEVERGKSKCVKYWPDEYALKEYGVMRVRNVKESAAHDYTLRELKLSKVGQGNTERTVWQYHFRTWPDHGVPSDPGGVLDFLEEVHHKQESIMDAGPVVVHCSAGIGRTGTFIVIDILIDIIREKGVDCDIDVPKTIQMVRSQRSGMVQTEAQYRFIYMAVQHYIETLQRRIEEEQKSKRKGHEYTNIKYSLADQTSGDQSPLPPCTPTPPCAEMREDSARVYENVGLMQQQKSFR
Assay: Inhibition of recombinant human phosphatase (SHP-2) at a concentration of 100 uM
Procedure, shortened: as §1

Structure (SMILES) | inhibition [%]
CCCCCNC(=O)[C@H](Cc1ccc(OCC(=O)O)c(C(=O)O)c1)NC(=O)[C@H](Cc1ccccc1)NC(=O)Oc1ccccc1 | 11
CCCCCNC(=O)[C@H](Cc1ccc(OC(C(=O)O)C(=O)O)cc1)NC(=O)[C@H](Cc1cccc2ccccc12)NC(=O)OC(C)(C)C | 8
CCCCCNC(=O)[C@H](Cc1ccc(OC(C(=O)O)C(=O)O)cc1)NC(=O)[C@H](Cc1ccc2ccccc2c1)NC(=O)OC(C)(C)C | 3
CCCCCNC(=O)[C@H](Cc1ccc(OC(C(=O)O)C(=O)O)cc1)NC(=O)[C@H](Cc1ccccc1)NC(=O)CCNC(=O)OC(C)(C)C | 8

Second part, the compound after the results:

inhibition [%] | Structure (SMILES)
8 | CCCCCNC(=O)[C@H](Cc1ccc(OC(C(=O)O)C(=O)O)cc1)NC(=O)[C@H](CC(N)=O)NC(=O)OC(C)(C)C
11 | CCCCCNC(=O)[C@H](Cc1ccc(OC(C(=O)O)C(=O)O)cc1)NC(=O)[C@H](Cc1ccccc1)NC(=O)CCOC
